What was measured:
[1] = first-in-human clinical study; cited from earlier work
[2] = Pharmacokinetic parameters of MF-766 in mice; conditions: female, C57/B6, mouse, in vivo, po
CT26 tumors [3] = experiment: CT26 syngeneic tumor model efficacy study; assay type: in vivo, BALB/c mouse
Method in brief: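 Female BALB/cAnN mice (6–8 weeks) received 0.5 × 10^6 CT26 cells s.c. in the lower right flank. Dosing began at a mean tumor volume of 100 mm3 (75–125). Test compound 30 mg/kg (10% Tween 80) or vehicle was given orally QDx21; anti-PD-1 or isotype was given 10 mg/kg i.p. Q4Dx4. Volume = 0.5 × L × W², followed 60 days. RTV and TGI (%) were calculated; n = 9–12; one-way ANOVA vs vehicle/isotype.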

[4] = test system: healthy human whole blood; experiment: Ex vivo whole blood LPS-stimulated TNF-α assay; assay type: cell-based; conditions: 1 μg/mL LPS + PGE2
Method in brief: (§1)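 Blood was collected in sodium heparin. Healthy-donor blood was used fresh on assay day; CRC patient blood was drawn 1 day before and shipped overnight. Samples were pretreated 1 h with test compound, then stimulated with 1 μg/mL LPS (final) ± 0.037 μM PGE2 for 18 h. After centrifugation, TNF-α in the supernatant was measured by Meso Scale Discovery.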

CT26 tumors [5] = experiment: Flow cytometry of immune infiltrates in CT26 tumors; assay type: in vivo, mouse
Method in brief: (§2)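 Mice bearing 100 mm3 tumors were dosed as in the efficacy schedule, and tumors were harvested on day 8. Tumors were weighed, enzymatically dissociated and filtered (70 µm). Then 2–3 million cells were stained with fixable viability dye, Fc-blocked 10 min on ice and surface-stained 30 min on ice. Populations were gated within viable CD45+ singlets (NK CD3−CD335+CD49b+; gMDSC CD11b+Ly6G+; macrophages; DCs) and reported as % CD45+ and cells/mg tumor; n = 9–10.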

THP-1 cells = experiment: THP-1 LPS-stimulated TNF-α assay; assay type: cell-based, human; conditions: 1 h pretreatment, 1 μg/mL LPS + PGE2
Method in brief: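 THP-1 monocytes were preincubated 1 h with graded test compound concentrations. They were then stimulated with 1 μg/mL LPS, with or without 0.33 μM PGE2, for 18 h. Cells were centrifuged and TNF-α in the supernatant was quantified by Meso Scale Discovery.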

[6] = rat AIA model; cited from earlier work
EMT6 tumors [7] = experiment: Flow cytometry of immune infiltrates in EMT6 tumors; assay type: in vivo, mouse; conditions: EMT6, single-agent treatment
Method in brief: as §2

Human NK cells = experiment: Natural killer cell activation; assay type: cell-based
EMT6 tumors [8] = experiment: EMT6 syngeneic tumor model efficacy study; assay type: in vivo, BALB/c mouse; conditions: MF-766 30 mpk
Method in brief: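 EMT6 cells (0.5 × 10^6) were implanted s.c. in the right flank of female BALB/cAnN mice aged 6–8 weeks. Treatment started at a mean tumor volume of 100 mm3 (75–125). Test compound 30 mg/kg in 10% Tween 80 was dosed orally QDx28; anti-PD-1 10 mg/kg i.p. Q4Dx4. Tumor volume = 0.5 × L × W². Relative tumor volume and TGI (%) were derived vs control; n = 9–12; one-way ANOVA vs vehicle/isotype.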

CRC patient blood = experiment: Ex vivo whole blood LPS-stimulated TNF-α assay; assay type: cell-based, human; conditions: 1 μg/mL LPS + PGE2
Method in brief: as §1

human CD8+ T cells = experiment: MF-766 and pembrolizumab combination in human CD8+ T cells; assay type: cell-based; conditions: for CD8+ T cell viability: Fig S2B
Method in brief: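 CD8+ T cells were purified from frozen healthy-donor PBMCs and seeded at 1 × 10^5 cells/well in RPMI-1640 with 10% heat-inactivated FBS and 2 mM L-glutamine. Test compound was titrated from 3 µM in 3-fold steps ± PGE2 (10 nM), with pembrolizumab or human IgG4 isotype at 20 µg/mL. Cells were activated with anti-CD3/CD28 beads plus 100 U/mL IL-2 for 24 h at 37°C; IFN-γ was read by Meso Scale Discovery.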

[9] = test system: bone marrow-derived dendritic cells (BMDCs); experiment: Dendritic cell activation; assay type: cell-based, C57/BL6 mice; conditions: mouse BMDCs
Method in brief: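 Bone marrow flushed from C57BL/6 femurs was cultured 6 days in RPMI with 20 ng/mL mouse GM-CSF and 20 ng/mL mouse IL-4 to give immature DCs. Cells were pretreated 1 h with test compound, then given 1 μg/mL LPS ± 0.037 μM PGE2 for 18 h. Supernatant TNF-α was read with a Meso Scale Discovery mouse panel.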

[10] = test system: human primary tumor histoculture; experiment: Human tumor histoculture; assay type: cell-based; conditions: histoculture system
Method in brief: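 Tumor tissue was trimmed of fat, cut into ~400 µm slices and cultured at the air–liquid interface (37°C, 5% CO2) in DMEM with 10% FBS and penicillin/streptomycin. Slices were stimulated with 50 ng/mL anti-human CD3 plus test compound or DMSO for 48 h. IFN-γ, IL-2 and TNF-α were measured by Meso Scale Discovery and expressed as fold change vs DMSO (mean ± S.E.M, n = 8).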

[11] = test system: PGE2-induced MDSCs / autologous CD8+ T cells; experiment: Suppressive myeloid cell and T-cell co-culture assay; assay type: cell-based, human; conditions: 1:4 ratio, anti-CD3/CD28 beads, vs DMSO control; MF-766 10, 1, 0.1, 0.01 μM
[12] = test system: human monocyte-derived DCs; experiment: Dendritic cell activation; assay type: cell-based
Method in brief: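 Commercially sourced human dendritic cells were pretreated 1 h with test compound. They were then stimulated with 1 μg/mL LPS with or without 0.037 μM PGE2 for 18 h. TNF-α in the medium was quantified with a Meso Scale Discovery human pro-inflammatory panel.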

primary tumor digests = experiment: Anti-CD3-stimulated primary tumor digest culture; assay type: cell-based, human; conditions: without PGE2 spike
Method in brief: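 Cells were plated at 0.1 × 10^6/well, from four donors, and cultured 48 h. IFN-γ and TNF-α in supernatants were read on a Meso Scale Discovery platform; technical-replicate means were taken per donor.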

C[C@H](NC(=O)c1c(C(F)F)nn(C)c1Oc1cccc(C(F)(F)F)c1)c1ccc(C(=O)O)cc1 [E-7046]
tolerability [1]: well tolerated

O=C(O)c1ccc(C2(NC(=O)c3cccc4ccn(Cc5ccc(C(F)(F)F)cc5)c34)CC2)cc1 [MF-766, 4-[1-[([1-[4-(trifluoromethyl)benzyl]-1H-indol-7-yl]carbonyl)amino]cyclopropyl]be nzoic acid]
AUC(0-t) ([2]; 30 mg/kg): 57.5 ± 10.8 µM·h | Cmax ([2]; 30 mg/kg): 15 ± 4.37 µM | Tmax ([2]; 30 mg/kg): 30 min | AUC(0-t) ([2]; 100 mg/kg): 255 ± 97.3 µM·h | Cmax ([2]; 100 mg/kg): 24.1 ± 6.01 µM | Tmax ([2]; 100 mg/kg): 30 min | tumor progression on monotherapy (CT26 tumors [3]; MF-766 30 mpk monotherapy): all tumors progressed | tumor volume reduction (CT26 tumors [3]; compared to vehicle/isotype treated group, MF-766 30 mpk, muDX400 10 mpk): 49% | reversal of PGE2 suppression of LPS-stimulated TNF-α production [4]: partially reversed | MHCII high/low macrophage ratio (CT26 tumors [5]; CT26): increased | NK cells, percentage in CD45+ fraction and absolute number per mg tumor (CT26 tumors [5]; CT26, D8): significantly enriched | CD3+ T cells, frequency of CD45+ cells and absolute numbers in the tumor (CT26 tumors [5]; CT26, D8, primarily CD8+ T cells, not CD4+): significant enrichment | absolute numbers of tumor-infiltrating CD45+ leukocytes per mg tumor (CT26 tumors [5]; CT26, D8 post-therapy): significantly increased | CD8+ DCs (CT26 tumors [5]; CT26, single-agent treatment): remarkable increase | CT26 tumor weight (CT26 tumors [5]; day 8, difference did not reach statistical significance): trend toward reduction in size | reversal of PGE2-decreased LPS-stimulated TNF-α production (THP-1 cells): fully reversed | potency compared to other COX-2 inhibitors, including celecoxib and MF-tricyclic [6]: greater than 200 fold | CD8+ or NK cell infiltration into tumors (EMT6 tumors [7]): did not significantly increase | percentage of gMDSCs (EMT6 tumors [7]; absolute numbers per mg not significant): significantly decreased | reversal of PGE2-suppressed IFN-γ secretion (Human NK cells; 1 h pretreatment, 50 ng/mL IL-2 ± PGE2 overnight): reversed by pretreatment with MF-766 in a dose-dependent manner | NK cell viability (Human NK cells; conditions of Figure 2b (Fig S2A)): not affected | single-agent activity (EMT6 tumors [8]): did not show single-agent activity | restoration of PGE2-suppressed TNF-α production (CRC patient blood): partially restored | CD8+ T cell viability (human CD8+ T cells): Neither PGE2 nor MF-766 addition affected | reversal of PGE2-mediated inhibition of IFN-γ production (human CD8+ T cells; PGE2 10 nM, anti-CD3/CD28 beads, 24 hours, MF-766 alone): reversed PGE2-mediated inhibition of IFN-γ production | restoration of PGE2-suppressed TNF-α production ([9]; 1 μg/mL LPS + PGE2): fully restored | anti-CD3–stimulated IFN-γ, IL-2, and TNF-α secretion [10]: increase | reversal of MDSC/PGE2 suppression of IFN-γ release from CD8+ T cells [11]: reversed by MF-766 in a dose-dependent manner | restoration of PGE2-suppressed TNF-α production ([12]; 1 μg/mL LPS + PGE2): fully restored

CCCCC[C@H](O)/C=C/[C@H]1[C@H](O)CC(=O)[C@@H]1C/C=C\CCCC(=O)O [PGE2, Prostaglandin E2, reference compound]
CD8+ T cell viability (human CD8+ T cells): Neither PGE2 nor MF-766 addition affected | suppression of TNF-α production ([9]; compared to LPS alone): ~ 30% | suppression of TNF-α production ([12]; compared to LPS alone): ~ 30%

pembrolizumab: humanized monoclonal immunoglobulin (Ig)G4 antibody against PD-1
IFN-γ and TNF-α secretion (primary tumor digests): enhanced
